In ChEMBL document CHEMBL1123373, “9-(2-Deoxy-2-fluoro-beta-D-arabinofuranosyl)guanine: a metabolically stable cytotoxic analogue of 2'-deoxyguanosine” (J Med Chem, 1986):
Activity calls are given as the source filed them. No cut-off for these calls is given here.

How the values were obtained:
[1] = Compound was tested for its cytotoxicity against MGL-8 B -lymphoblasts; type: functional, Homo sapiens
Summary of the method: (§1)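 Cells seeded at 1 × 10^5/mL in RPMI 1640 with 10% fetal calf serum, 2 mM L-glutamine and increasing drug concentrations. Cultured 3 days under 95% air/5% CO2. Viable cells counted microscopically after adding 0.1% erythrocin B, relative to drug-free cultures. Points are mean ± SEM, except the adenosine kinase-deficient mutant, which used duplicates.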

[2] = tested on: T-cell; test: Compound was tested for its cytotoxicity against T- cell line; type: functional, cell-based; conditions: Homo sapiens; summary of the method: as §1
[3] = tested on: L1210; test: Inhibition of DNA synthesis in L1210 cells by the compound was determined the reduced incorporation of incorporation of [3H]dThd into DNA at concentration of 25 uM; type: functional; conditions: Mus musculus
Summary of the method: (§2)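 Cultured L1210 cells exposed to drug at 25, 50 or 100 µM. Label incorporation measured: [3H]dThd into DNA, [5-3H]Urd into RNA, [4,5-3H]L-Leu into protein. Values are percent inhibition of incorporation.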

[4] = tested on: L1210; test: Compound was tested for its ability to inhibit the incorporation of [3H]dThd into DNA at concentration of 100 uM; type: functional; conditions: Mus musculus; summary of the method: as §2
[5] = tested on: L1210; test: Inhibition of DNA synthesis in L1210 cells by the compound was determined the reduced incorporation of incorporation of [3H]dThd into DNA at concentration of 50 uM; type: functional; conditions: Mus musculus; summary of the method: as §2
[6] = tested on: L1210; test: Inhibition of RNA synthesis in L1210 cells by the compound was determined the reduced incorporation of [5-3H]-Urd into RNA at the concentration of 100 uM; NI denotes no inhibition; type: functional, cell-based; conditions: Mus musculus; summary of the method: as §2
[7] = tested on: L1210; test: Inhibition of protein synthesis in L1210 cells by the compound was determined the reduced incorporation of [4,5-3H]L-Leu into protein; type: functional, Mus musculus; summary of the method: as §2
[8] = tested on: Wild type T- cell line; test: Compound was tested for its cytotoxicity against wild type T- cell line; type: functional, cell-based; conditions: Homo sapiens; summary of the method: as §1
[9] = tested on: B-cell; test: Compound was tested for its cytotoxicity against B- cell line (Wi-L2 B -lymphoblasts); type: functional, cell-based; conditions: Homo sapiens; summary of the method: as §1
[10] = tested on: L1210; test: Effect of compound on macromolecular synthesis in L1210 cells in culture; 8.5-17uM; type: functional, cell-based; conditions: Mus musculus

Row | SMILES | IC50 [1] [nM] | IC50 [2] [nM] | inhibition at 25 µM [3] [%] | inhibition at 100 µM [4] [%] | inhibition at 50 µM [5] [%] | inhibition [6] | Inhibition [7] [%] | IC50 [8] [nM] | IC50 [9] [nM] | IC50 [10] [nM]
1 | Nc1nc2c(ncn2[C@@H]2O[C@H](CO)[C@@H](O)[C@H]2O)c(=O)[nH]1 [GUANOSINE] | 7000 | 100 | – | – | – | – | – | – | – | –
2 | Nc1nc(O)c2ncn([C@@H]3O[C@H](CO)[C@@H](O)[C@@H]3F)c2n1 [F-ARAG] | – | – | 12 | 76 | 62 | inactive | 17 | ~200 | ~750 | 8500
